From ChEMBL document CHEMBL5058577, “EUbOPEN Chemogenomics Library 2 (Multiplex)” (2022)

System: Fibroblast
Test: Multiplex assay against human fibroblast
Assay type: toxicity, cell-based
How it was run: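 Four dyes were applied at seeding to live cells: Hoechst33342, BioTracker Green Microtubule Cytoskeleton Dye, MitoTracker Red and Annexin V Alexa Fluor 680. Imaging after compound addition used a CQ1 microscope at 37°C and 5% CO2. CellPathfinder machine-learning gating then sorted cells into Hoechst high-intensity objects or normal cells, normal cells into healthy, pyknosed or fragmented nuclei, and pyknosed cells into mitotic or apoptotic, with tubulin, mitochondrial-mass and membrane-permeability phenotypes given as per cents of healthy-nucleus cells.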

[1] = 12 h, 1 µM, compound concentration 1 uM, replicate 1
[2] = 12 h, 1 µM, compound concentration 1 uM, replicate 2
[3] = 12 h, 10 µM, compound concentration 10 uM, replicate 1
[4] = 12 h, 10 µM, compound concentration 10 uM, replicate 2
[5] = 24 h, 1 µM, compound concentration 1 uM, replicate 1
[6] = 24 h, 1 µM, compound concentration 1 uM, replicate 2
[7] = 24 h, 10 µM, compound concentration 10 uM, replicate 1
[8] = 24 h, 10 µM, compound concentration 10 uM, replicate 2
[9] = 48 h, 1 µM, compound concentration 1 uM, replicate 1
[10] = 48 h, 1 µM, compound concentration 1 uM, replicate 2
[11] = 48 h, 10 µM, compound concentration 10 uM, replicate 1
[12] = 48 h, 10 µM, compound concentration 10 uM, replicate 2

O=C(CCCc1ccccc1)Nc1nc2ccccc2c(=O)s1
Population Apoptotic (%) [1]: 58% | Population Fragmented Nuclei (%) [1]: 9% | Population Healthy Nuclei (%) [1]: 66% | Population Hoechst High Intensity Objects (%) [1]: 2% | Population Membrane Permeable-Phenotype (%) [1]: 0% | Population Mitochondria Different-Phenotype (%) [1]: 4% | Population Mitotic Cells (%) [1]: 41% | Population Normal (%) [1]: 97% | Population Pyknosed Nuclei (%) [1]: 23% | Population Tubulin-Different-Phenotype (%) [1]: 34% | Total Cell Count [1]: 127 | Population Apoptotic (%) [2]: 34% | Population Fragmented Nuclei (%) [2]: 19% | Population Healthy Nuclei (%) [2]: 49% | Population Hoechst High Intensity Objects (%) [2]: 3% | Population Membrane Permeable-Phenotype (%) [2]: 9% | Population Mitochondria Different-Phenotype (%) [2]: 7% | Population Mitotic Cells (%) [2]: 65% | Population Normal (%) [2]: 96% | Population Pyknosed Nuclei (%) [2]: 31% | Population Tubulin-Different-Phenotype (%) [2]: 35% | Total Cell Count [2]: 135 | Population Apoptotic (%) [3]: 51% | Population Fragmented Nuclei (%) [3]: 21% | Population Healthy Nuclei (%) [3]: 58% | Population Hoechst High Intensity Objects (%) [3]: 2% | Population Membrane Permeable-Phenotype (%) [3]: 1% | Population Mitochondria Different-Phenotype (%) [3]: 4% | Population Mitotic Cells (%) [3]: 48% | Population Normal (%) [3]: 97% | Population Pyknosed Nuclei (%) [3]: 20% | Population Tubulin-Different-Phenotype (%) [3]: 28% | Total Cell Count [3]: 147 | Population Apoptotic (%) [4]: 31% | Population Fragmented Nuclei (%) [4]: 26% | Population Healthy Nuclei (%) [4]: 38% | Population Hoechst High Intensity Objects (%) [4]: 12% | Population Membrane Permeable-Phenotype (%) [4]: 13% | Population Mitochondria Different-Phenotype (%) [4]: 17% | Population Mitotic Cells (%) [4]: 68% | Population Normal (%) [4]: 87% | Population Pyknosed Nuclei (%) [4]: 35% | Population Tubulin-Different-Phenotype (%) [4]: 48% | Total Cell Count [4]: 133 | Population Apoptotic (%) [5]: 50% | Population Fragmented Nuclei (%) [5]: 13% | Population Healthy Nuclei (%) [5]: 68% | Population Hoechst High Intensity Objects (%) [5]: 2% | Population Membrane Permeable-Phenotype (%) [5]: 0% | Population Mitochondria Different-Phenotype (%) [5]: 5% | Population Mitotic Cells (%) [5]: 50% | Population Normal (%) [5]: 97% | Population Pyknosed Nuclei (%) [5]: 18% | Population Tubulin-Different-Phenotype (%) [5]: 20% | Total Cell Count [5]: 147 | Population Apoptotic (%) [6]: 42% | Population Fragmented Nuclei (%) [6]: 21% | Population Healthy Nuclei (%) [6]: 51% | Population Hoechst High Intensity Objects (%) [6]: 5% | Population Membrane Permeable-Phenotype (%) [6]: 4% | Population Mitochondria Different-Phenotype (%) [6]: 4% | Population Mitotic Cells (%) [6]: 57% | Population Normal (%) [6]: 94% | Population Pyknosed Nuclei (%) [6]: 26% | Population Tubulin-Different-Phenotype (%) [6]: 35% | Total Cell Count [6]: 131 | Population Apoptotic (%) [7]: 46% | Population Fragmented Nuclei (%) [7]: 19% | Population Healthy Nuclei (%) [7]: 60% | Population Hoechst High Intensity Objects (%) [7]: 5% | Population Membrane Permeable-Phenotype (%) [7]: 0% | Population Mitochondria Different-Phenotype (%) [7]: 3% | Population Mitotic Cells (%) [7]: 53% | Population Normal (%) [7]: 94% | Population Pyknosed Nuclei (%) [7]: 20% | Population Tubulin-Different-Phenotype (%) [7]: 15% | Total Cell Count [7]: 135 | Population Apoptotic (%) [8]: 53% | Population Fragmented Nuclei (%) [8]: 34% | Population Healthy Nuclei (%) [8]: 39% | Population Membrane Permeable-Phenotype (%) [8]: 18% | Population Mitochondria Different-Phenotype (%) [8]: 14% | Population Mitotic Cells (%) [8]: 46% | Population Pyknosed Nuclei (%) [8]: 25% | Population Tubulin-Different-Phenotype (%) [8]: 62% | Total Cell Count [8]: 134 | Population Apoptotic (%) [9]: 59% | Population Fragmented Nuclei (%) [9]: 13% | Population Healthy Nuclei (%) [9]: 66% | Population Hoechst High Intensity Objects (%) [9]: 5% | Population Membrane Permeable-Phenotype (%) [9]: 1% | Population Mitochondria Different-Phenotype (%) [9]: 1% | Population Mitotic Cells (%) [9]: 40% | Population Normal (%) [9]: 94% | Population Pyknosed Nuclei (%) [9]: 19% | Population Tubulin-Different-Phenotype (%) [9]: 32% | Total Cell Count [9]: 146 | Population Apoptotic (%) [10]: 42% | Population Fragmented Nuclei (%) [10]: 26% | Population Healthy Nuclei (%) [10]: 58% | Population Hoechst High Intensity Objects (%) [10]: 2% | Population Membrane Permeable-Phenotype (%) [10]: 4% | Population Mitochondria Different-Phenotype (%) [10]: 6% | Population Mitotic Cells (%) [10]: 57% | Population Normal (%) [10]: 97% | Population Pyknosed Nuclei (%) [10]: 15% | Population Tubulin-Different-Phenotype (%) [10]: 50% | Total Cell Count [10]: 127 | Population Apoptotic (%) [11]: 58% | Population Fragmented Nuclei (%) [11]: 19% | Population Healthy Nuclei (%) [11]: 58% | Population Hoechst High Intensity Objects (%) [11]: 2% | Population Membrane Permeable-Phenotype (%) [11]: 1% | Population Mitochondria Different-Phenotype (%) [11]: 2% | Population Mitotic Cells (%) [11]: 41% | Population Normal (%) [11]: 97% | Population Pyknosed Nuclei (%) [11]: 22% | Population Tubulin-Different-Phenotype (%) [11]: 26% | Total Cell Count [11]: 143 | Population Apoptotic (%) [12]: 77% | Population Fragmented Nuclei (%) [12]: 40% | Population Healthy Nuclei (%) [12]: 43% | Population Hoechst High Intensity Objects (%) [12]: 5% | Population Membrane Permeable-Phenotype (%) [12]: 10% | Population Mitochondria Different-Phenotype (%) [12]: 14% | Population Mitotic Cells (%) [12]: 22% | Population Normal (%) [12]: 94% | Population Pyknosed Nuclei (%) [12]: 16% | Population Tubulin-Different-Phenotype (%) [12]: 73% | Total Cell Count [12]: 119
